In ChEMBL document CHEMBL3804820, “2-hydroxyisoquinoline-1,3(2H,4H)-diones (HIDs) as human immunodeficiency virus type 1 integrase inhibitors: Influence of the alkylcarboxamide substitution of position 4” (Eur J Med Chem, 2016):

Assays:
[1] = Cytotoxicity against human MT4 cells assessed as reduction in cell viability by MTT assay; format: cell-based
How it was run: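 MT-4 cell viability was measured by MTT reduction, run in parallel with the antiviral assay using 5-fold serial compound dilutions. CC50 is the concentration reducing viability by 50%.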

[2] = biological target: T1, Human immunodeficiency virus type 1 integrase (Human immunodeficiency virus 1, UniProt Q7ZJM1); test: Inhibition of HIV1 integrase using 3'-biotin-labelled and 5'-digoxigenin-labelled oligonucleotide substrate incubated for 1 hr by ELISA
T1 sequence (Q7ZJM1 whole entry): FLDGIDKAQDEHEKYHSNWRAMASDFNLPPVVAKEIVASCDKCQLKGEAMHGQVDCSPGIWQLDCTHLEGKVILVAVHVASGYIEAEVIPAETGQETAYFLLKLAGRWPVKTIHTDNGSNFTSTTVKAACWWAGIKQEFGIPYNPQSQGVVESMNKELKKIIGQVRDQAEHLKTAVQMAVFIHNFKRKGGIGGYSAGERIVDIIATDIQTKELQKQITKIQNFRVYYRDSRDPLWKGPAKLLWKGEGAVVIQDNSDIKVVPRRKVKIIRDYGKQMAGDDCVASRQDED
How it was run: (§1)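 ELISA with a 3'-biotin oligo and a 5'-digoxigenin partner oligo. Overall assay uses the full complementary oligo; strand transfer uses a precleaved oligo lacking the 3'-GT. Integrase at 160 nM final, annealed oligos 7 nM, in 10 mM MgCl2, 5 mM DTT, 20 mM HEPES pH 7.5, 0.5% PEG, 15% DMSO. Run 1 h at 37 °C, products denatured with NaOH, detected on avidin plates.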

[3] = biological target: T1, Human immunodeficiency virus type 1 integrase; test: Inhibition of HIV1 integrase strand transfer activity using 5'[digoxigenin]-GACCCTTTTAGTCAGTGTGGAAAATCTCTAGCA-3' as substrate incubated for 1 hr by ELISA; how it was run: as §1
[4] = tested on: Human immunodeficiency virus 1; test: Antiviral activity against HIV1 3B infected in human MT4 cells assessed as reduction in virus-induced cytopathic effect by MTT assay; format: functional, organism-based; conditions: Human immunodeficiency virus 1, 3B
How it was run: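 MT-4 cells infected with 100-300 CCID50 of HIV-1 IIIB, in the presence of 5-fold serial dilutions of compound. Cytopathic effect read by MTT reduction to formazan, measured spectrophotometrically. EC50 is the concentration giving 50% protection against virus-induced CPE.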

[5] = Therapeutic index, ratio of CC50 for human MT4 cells to EC50 for HIV1 3B infected in human MT4 cells; format: cell-based; conditions: read-out: Ratio CC50/EC50
How it was run: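 Ratio of CC50 to EC50. Both were determined in parallel by MTT in MT-4 cells, with the EC50 measured against HIV-1 IIIB cytopathic effect.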

[6] = tested on: Human immunodeficiency virus 1; test: Antiviral activity against HIV1 3B infected in human MT4 cells at 50 to 100 times antiviral EC50 added 1 to 25 hrs post infection assessed as time required for loss of inhibition of viral replication measured at 30 hrs post infection by p24 ELISA method; format: functional
[7] = Inhibition of recombinant HIV1 reverse transcriptase RNase H activity using calf thymus ssDNA-[3H]-RNA as template/primer incubated for 10 mins; parameters: species or system Human immunodeficiency virus 1
How it was run: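 Recombinant HIV-1 RT (4.5 pmol) preincubated with compound 10 min at 37 °C. Then reacted 10 min at 37 °C with [3H]-RNA/calf thymus DNA hybrid (20,000 cpm) in 50 mM Tris-HCl pH 8.0, 10 mM DTT, 6 mM MgCl2, 80 mM KCl. Stopped with cold TCA/pyrophosphate; released radioactivity taken by subtraction from undigested control.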

[8] = tested on: Human immunodeficiency virus 1; test: Selectivity ratio of EC50 for raltegravir resistant HIV1 harboring integrase G140S/Q148H double mutant infected in human MT4 cells to EC50 for wild type HIV1 3B infected in human MT4 cells; format: functional
How it was run: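 MT-4 cells were infected with 100–300 CCID₅₀ of virus stock (titrated in MT-4 cells) in the presence of 5-fold serial drug dilutions. EC₅₀ is the concentration giving 50% protection against virus-induced cytopathic effect, read by MTT reduction (MT-4/MTT assay). The value is the fold-change in EC₅₀ for each mutant strain relative to the wild-type HIV-1 strain.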

| IC50 [2] | IC50 [3] | IC50 [7] | Compound | CC50 [1] | EC50 [4] | selectivity ratio [5] | Time [6] | Ratio EC50 [8] |
| --- | --- | --- | --- | --- | --- | --- | --- | --- |
| 1.82 µM | 1.99 µM | – | CCCNC(=O)C1C(=O)N(O)C(=O)c2ccccc21 (stereo unspecified) | 131 µM | 28 µM | 4.7 | – | – |
| 0.66 µM | 0.48 µM | 15.1 µM | CCCCNC(=O)C1C(=O)N(O)C(=O)c2ccccc21 (stereo unspecified) | 128 µM | 9.2 µM | 14 | – | – |
| 0.65 µM | 0.53 µM | – | CCCCCNC(=O)C1C(=O)N(O)C(=O)c2ccccc21 (stereo unspecified) | 130 µM | 10.7 µM | 12.1 | – | – |
| 0.86 µM | 1.05 µM | 23.2 µM | CCCCCCCNC(=O)C1C(=O)N(O)C(=O)c2ccccc21 (stereo unspecified) | 110 µM | 32.5 µM | 3.4 | – | – |
| 123 µM | 206 µM | – | CCN(CC)C(=O)C1C(=O)N(O)C(=O)c2ccccc21 (stereo unspecified) | 28 µM | > 28 µM | – | – | – |
| 4.45 µM | 4.46 µM | – | CC(C)(C)NC(=O)C1C(=O)N(O)C(=O)c2ccccc21 (stereo unspecified) | 142 µM | > 142 µM | – | – | – |
| 9.05 µM | 9.13 µM | – | CCCCCCCCNC(=O)C1C(=O)N(O)C(=O)c2ccccc21 (stereo unspecified) | 98.5 µM | 28 µM | 3.5 | – | – |
| 4.43 µM | 5.05 µM | – | CC(C)NC(=O)C1C(=O)N(O)C(=O)c2ccccc21 (stereo unspecified) | 162 µM | 30.2 µM | 5.4 | – | – |
| 8.66 µM | 8.7 µM | – | CCCCN(C)C(=O)C1C(=O)N(O)C(=O)c2ccccc21 (stereo unspecified) | 63.8 µM | > 63.8 µM | – | – | – |

Continued, compound first:

| Compound | IC50 [2] | IC50 [3] | IC50 [7] | CC50 [1] | EC50 [4] | selectivity ratio [5] | Time [6] | Ratio EC50 [8] |
| --- | --- | --- | --- | --- | --- | --- | --- | --- |
| O=C(NC1CCCC1)C1C(=O)N(O)C(=O)c2ccccc21 (stereo unspecified) | 1.36 µM | 3.63 µM | – | > 250 µM | 61.9 µM | > 4 | – | – |
| O=C(NC1CCCCC1)C1C(=O)N(O)C(=O)c2ccccc21 (stereo unspecified) | 0.7 µM | 3.36 µM | – | > 250 µM | 80.2 µM | > 3 | – | – |
| CC(C)c1nc(CN(C)C(=O)N[C@H](C(=O)N[C@@H](Cc2ccccc2)C[C@H](O)[C@H](Cc2ccccc2)NC(=O)OCc2cncs2)C(C)C)cs1 [RITONAVIR] | – | – | – | – | – | – | 25 h | – |
| O=C(NC1CC1)C1C(=O)N(O)C(=O)c2ccccc21 (stereo unspecified) | 2.13 µM | 4 µM | – | > 250 µM | 42.7 µM | > 6 | – | – |
| O=C(C1C(=O)N(O)C(=O)c2ccccc21)N1CCCCC1 (stereo unspecified) | 8.12 µM | 9.1 µM | – | 120 µM | > 120 µM | – | – | – |
| CCCCCCCCCNC(=O)C1C(=O)N(O)C(=O)c2ccccc21 (stereo unspecified) | 6.65 µM | 6.67 µM | – | 88.5 µM | 29 µM | 3 | – | – |
| Cc1cn([C@H]2C[C@H](N=[N+]=[N-])[C@@H](CO)O2)c(=O)[nH]c1=O [ZIDOVUDINE] | – | – | – | – | – | – | 4 h | – |
| C[C@@H]1CCO[C@H]2Cn3cc(C(=O)NCc4ccc(F)cc4F)c(=O)c(O)c3C(=O)N12 [DOLUTEGRAVIR] | – | – | – | – | – | – | – | 5 |
